Screening data: PubChem BioAssay, several laboratories
Apaf-1 inh = inhibitors of human Apaf-1 apoptosome, primary screen, biochemical, DEVD-Rh110 fluorescence, uHTS; reconstituted apoptosome caspase-3 activity; inhibition, % at 20 µM; Apoptotic protease-activating factor 1 (Homo sapiens), O14727; AID 489030, 2010; 330,000 tested, 0.71% active; active = inhibition of at least 40% at 20 µM;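 note: plate controls were DMSO wells for no effect and DEVD-CHO caspase inhibitor wells for full effect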
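Material: biochemical Apaf-1 apoptosome reconstitution. Medium: Hepes buffer, pH 7.5. Also added: cytochrome c activation, bis-DEVD rhodamine 110 substrate. Timing: 30 min compound preincubation, 50 min activation, room temperature. Measured by: rhodamine 110 fluorescence at Ex 480/Em 540 nm.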
PAFAH2 inh = PAFAH2 enzyme inhibitors, primary screen, biochemical, fluorescence polarization, human; recombinant PAFAH2, FP-rhodamine activity probe; inhibition, % at 3.39 µM; 340,000 tested, 0.99% active; AID 492956, 2010;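 active = inhibition above the mean over all tested compounds plus 3 SD, cut at about 30% in these data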;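 note: inhibitors block probe labeling of enzyme so polarization drops; 0% = enzyme with DMSO and 100% = wells lacking PAFAH2 protein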
PAFAH1B3 inh = PAFAH1B3 enzyme inhibitors, primary screen, biochemical, fluorescence polarization, human; recombinant PAFAH1B3, FP-rhodamine probe; inhibition, % at 3.39 µM; 340,000 tested, 0.28% active; AID 492972, 2010;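 active = inhibition above the screen-wide average of all tested compounds plus 3 SD, cut at about 25% in these data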;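 note: 0% = enzyme with DMSO only and 100% = wells lacking PAFAH1B3 protein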
pPAFAH FP inh = pPAFAH enzyme inhibitors, primary screen, biochemical, fluorescence polarization, human | inhibition, % at 3.39 µM | Platelet-activating factor acetylhydrolase (Homo sapiens), Q13093 | 330,000 tested, 1.5% active | recombinant pPAFAH, FP-rhodamine probe fluorescence polarization;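 active = inhibition above the mean inhibition across the screen plus 3 SD, cut at about 25% in these data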;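 note: inhibitors block binding of the rhodamine activity-based probe so polarization drops; 0% = enzyme with DMSO and 100% = wells lacking pPAFAH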
PAFAH1B2 inh = PAFAH1B2 enzyme inhibitors, primary screen, biochemical, fluorescence polarization, human; Platelet-activating factor acetylhydrolase IB subunit alpha2 (Homo sapiens), P68402; recombinant PAFAH1B2, FP-rhodamine activity probe; inhibition, % at 3.39 µM; 340,000 tested, 1.2% active;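 active = inhibition above the mean of all tested compounds plus 3 SD, cut at about 24% in these data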;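 note: 0% = enzyme with DMSO and 100% = wells lacking PAFAH1B2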
PAFAH2 confirm = PAFAH2 enzyme inhibitors, confirmation, biochemical, fluorescence polarization, human; shares compounds with PAFAH2 inh; recombinant PAFAH2, FP-rhodamine activity probe; inhibition, % at 3.39 µM; 2,300 tested, 65% active;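 active = mean inhibition over three repeats above a set limit taken from the earlier primary screen, cut at about 30% in these data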;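 note: inhibitor blocks binding of rhodamine activity probe so polarization falls; 0% = enzyme with DMSO and 100% = wells lacking PAFAH2 protein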
* marks the source's active call; other numbers are inactive results. Most compounds without a hit are left out; they make up all but 3.1% or so of the library.

`O=C(NC(=S)NNC(=O)c1ccccc1O)c1ccccc1` gave Apaf-1 inh 0, PAFAH2 inh 31*, PAFAH1B3 inh 11, pPAFAH FP inh 9, PAFAH1B2 inh 5 and PAFAH2 confirm 24.
Cc1cccc(C(=O)NNC(=O)c2ccccc2C)c1 was read as Apaf-1 inh -1, PAFAH2 inh 3, PAFAH1B3 inh 4, pPAFAH FP inh 4 and PAFAH1B2 inh 1.
`O=C(COC(=O)c1cccnc1Cl)Nc1ccc2c(c1)OCO2` gave Apaf-1 inh -1, PAFAH2 inh 75*, PAFAH1B3 inh 14, pPAFAH FP inh 5, PAFAH1B2 inh 3 and PAFAH2 confirm 60*.
`O=C(Nc1ccsc1C(=O)O)c1ccc(Cl)cc1` gave Apaf-1 inh 22, PAFAH2 inh 31*, PAFAH1B3 inh 10, pPAFAH FP inh -7, PAFAH1B2 inh 8 and PAFAH2 confirm 19.
`Cn1c(C(=O)OCC(=O)NCc2ccco2)cc2sccc21` gave Apaf-1 inh -3, PAFAH2 inh 45*, PAFAH1B3 inh 19, pPAFAH FP inh 14, PAFAH1B2 inh -5 and PAFAH2 confirm 22.
`CC(=O)O[C@@H](C[C@@H](C)C1=C2C[C@H](O)C3[C@@]4(C)CCC(=O)C(C)(C)C4CC[C@]3(C)[C@@]2(C)CC1)[C@H]1OC1(C)C` (stereo partly drawn) gave PAFAH2 inh 3, PAFAH1B3 inh 8 and PAFAH1B2 inh 5.
For O=c1cc(O)nc(SCc2ccccc2)n1-c1ccccc1 the results were Apaf-1 inh -5, PAFAH2 inh 9, PAFAH1B3 inh 0, pPAFAH FP inh 11 and PAFAH1B2 inh -6.
`O=C(OCc1nnc(-c2ccccc2)o1)c1cccc(-n2cnnn2)c1` gave Apaf-1 inh -1, PAFAH2 inh 47*, PAFAH1B3 inh 6, pPAFAH FP inh -6, PAFAH1B2 inh 3 and PAFAH2 confirm 40*.
`CCOc1ccc(C(=O)OCC(=O)Nc2cc(C)on2)cc1OCC` gave Apaf-1 inh 7, PAFAH2 inh 77*, PAFAH1B3 inh -2, pPAFAH FP inh 5, PAFAH1B2 inh 6 and PAFAH2 confirm 63*.
`Cc1ccc(Oc2nc(CN3CCOCC3)nc3sc4c(c23)CCC(C)C4)cc1C` (stereo not drawn) gave Apaf-1 inh 30, PAFAH2 inh 2, PAFAH1B3 inh 2, pPAFAH FP inh -3 and PAFAH1B2 inh -2.
COc1ccc(OC)c(C(C(=O)NC2CCCCC2)N(Cc2ccco2)C(=O)c2ccccn2)c1 (stereo not drawn) was read as Apaf-1 inh 16, PAFAH2 inh 2, PAFAH1B3 inh 4, pPAFAH FP inh 1 and PAFAH1B2 inh 5.
`CC(C)=CC(=O)OCC(=O)Nc1cccc([N+](=O)[O-])c1` gave Apaf-1 inh -6, PAFAH2 inh 76*, PAFAH1B3 inh 2, pPAFAH FP inh -2, PAFAH1B2 inh 2 and PAFAH2 confirm 75*.
`O=C(COC(=O)CC1CCCC1)Nc1ccc(Cl)cn1` gave Apaf-1 inh 2, PAFAH2 inh 50*, PAFAH1B3 inh -6, pPAFAH FP inh 19, PAFAH1B2 inh 1 and PAFAH2 confirm 38*.
COC(=O)c1[nH]c2ccc(Cl)cc2c1NC(=O)c1ccccc1[N+](=O)[O-] was read as Apaf-1 inh -10, PAFAH2 inh 1, PAFAH1B3 inh 4, pPAFAH FP inh 1 and PAFAH1B2 inh 0.
O=C(COC(=O)c1ccc(O)cc1)NCCC1=CCCCC1 was read as Apaf-1 inh -10, PAFAH2 inh 57*, PAFAH1B3 inh 6, pPAFAH FP inh 13, PAFAH1B2 inh 3 and PAFAH2 confirm 50*.
CCOc1ccc(NC(=O)COC(=O)C2CC2C)cc1 (stereo not drawn) was read as Apaf-1 inh 6, PAFAH2 inh 60*, PAFAH1B3 inh 5, pPAFAH FP inh 12, PAFAH1B2 inh 3 and PAFAH2 confirm 47*.
Cc1ccc(S(=O)(=O)Nc2c(NC3CCCCC3)c3ccccc3oc2=O)c(C)c1 was read as Apaf-1 inh 20, PAFAH2 inh 17, PAFAH1B3 inh 8, pPAFAH FP inh 4 and PAFAH1B2 inh 0.
For COc1ccc(N=C2C(=Nc3ccc(OC)cc3)N(c3ccc(OC)cc3)C(=S)N2C)cc1 the results were Apaf-1 inh 4, PAFAH2 inh 0, PAFAH1B3 inh 9, pPAFAH FP inh 9 and PAFAH1B2 inh 9.
Screening CCNc1ccc(C(=O)OCC(=O)NCc2ccccc2Cl)cc1[N+](=O)[O-] returned Apaf-1 inh -7, PAFAH2 inh 47*, PAFAH1B3 inh -7, pPAFAH FP inh 0, PAFAH1B2 inh 0 and PAFAH2 confirm 56*.
For CSc1cccc(N2CC(C(=O)Nc3cccc(S(=O)(=O)N4CCCC4)c3)CC2=O)c1 (stereo not drawn) the results were Apaf-1 inh 16, PAFAH2 inh -4, PAFAH1B3 inh 0, pPAFAH FP inh 4 and PAFAH1B2 inh -3.
Screening CC(NC(=O)CN1C(=O)NC2(CCCCCC2)C1=O)c1ccccc1 (stereo not drawn) returned Apaf-1 inh -10, PAFAH2 inh -5, PAFAH1B3 inh 7, pPAFAH FP inh 1 and PAFAH1B2 inh 4.
O=C(COC(=O)c1ccc(O)cc1)Nc1ccc2c(c1)OCO2 was read as Apaf-1 inh -5, PAFAH2 inh 89*, PAFAH1B3 inh 4, pPAFAH FP inh 11, PAFAH1B2 inh 2 and PAFAH2 confirm 81*.
For Cc1ccc(S(=O)(=O)N2CCCCC2)cc1NC(=O)COC(=O)c1c(F)cccc1F the results were Apaf-1 inh -8, PAFAH2 inh 38*, PAFAH1B3 inh 7, pPAFAH FP inh 6, PAFAH1B2 inh -3 and PAFAH2 confirm 23.
`Cc1ccc(C(=O)N2CCN(c3ncccn3)CC2)cc1` gave Apaf-1 inh 5, PAFAH2 inh -4, PAFAH1B3 inh 5 and PAFAH1B2 inh 4.
`COCCN(CC1CCCN(C2Cc3ccccc3C2)C1)C(=O)CCSC` (stereo not drawn) gave Apaf-1 inh 1, PAFAH2 inh 18, PAFAH1B3 inh 9, pPAFAH FP inh 2 and PAFAH1B2 inh -2.
Screening CSc1ccccc1NC(=O)COC(=O)c1ccccc1O returned Apaf-1 inh -7, PAFAH2 inh 5, PAFAH1B3 inh 1, pPAFAH FP inh 3 and PAFAH1B2 inh 0.
CC(=O)Nc1cccc(NC(=O)Cc2cccs2)c1 was read as Apaf-1 inh -16, PAFAH2 inh 1, PAFAH1B3 inh 9, pPAFAH FP inh 11 and PAFAH1B2 inh -2.
